This is an account of results in ChEMBL document CHEMBL4052757, “Bistacrines as potential antitrypanosomal agents” (Bioorg Med Chem, 2017).

Calls of active or inactive are those of the source. The calls are words filed in the database; no cut-off is given here.

The nature of series [1]: Aqueous solubility of the compound. In kind it is physicochemical. As to conditions: buffer.
Series [2] has as its system Trypanosoma brucei brucei. The series can be described thus: Antitrypanosomal activity against Trypanosoma brucei brucei TC221 after 72 hrs by alamar blue assay. In kind it is functional. As to conditions: TC221, 72 h. The procedure, abridged: (§1)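 T. b. brucei TC221 bloodstream-form proliferation measured by alamarBlue (resazurin reduced to resorufin by living cells); 48 h and 72 h read-outs. IC50 derived per Räz et al. method; each compound tested in duplicate, mean of two values.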
For orientation: Resazurin is reduced to fluorescent resorufin, in cell work by metabolically active cells.

Series [3] concerns J774.1. As to the kind of experiment: Cytotoxicity against mouse J774.1 cells after 24 hrs by alamar blue assay. In kind it is cell-based. The conditions noted are these: J774.1, 24 h.
Series [4] in a line: Selectivity index, ratio of IC50 for mouse J774.1 cells to IC50 for Trypanosoma brucei brucei TC221 measured after 48 hrs. In kind it is toxicity. As to conditions: J774.1 cells (versus Trypanosoma brucei brucei TC221), read-out: Ratio IC50. The procedure, abridged:
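Selectivity index computed as IC50 (J774.1 macrophages, alamarBlue) divided by IC50 (T. b. brucei TC221, alamarBlue); duplicate determinations, means used.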

For series [5], the system named is Trypanosoma brucei brucei. As to the kind of experiment: Antitrypanosomal activity against Trypanosoma brucei brucei TC221 after 48 hrs by alamar blue assay. As to conditions: TC221, 48 h. It is filed as functional. The procedure, abridged: as §1
Series [6] has as its system Leishmania infantum. The series can be described thus: Antileishmanial activity against Leishmania infantum. It is filed as functional.
The target in series [7] is Rhodesain (Trypanosoma brucei rhodesiense) (UniProt Q95PM0). The series can be described thus: Inhibition of Trypanosoma brucei rhodesiense rhodesain using Cbz-Phe-Arg-AMC as substrate by spectrofluorometric analysis.
Rhodesain (Trypanosoma brucei rhodesiense), sequence (Q95PM0 1-450): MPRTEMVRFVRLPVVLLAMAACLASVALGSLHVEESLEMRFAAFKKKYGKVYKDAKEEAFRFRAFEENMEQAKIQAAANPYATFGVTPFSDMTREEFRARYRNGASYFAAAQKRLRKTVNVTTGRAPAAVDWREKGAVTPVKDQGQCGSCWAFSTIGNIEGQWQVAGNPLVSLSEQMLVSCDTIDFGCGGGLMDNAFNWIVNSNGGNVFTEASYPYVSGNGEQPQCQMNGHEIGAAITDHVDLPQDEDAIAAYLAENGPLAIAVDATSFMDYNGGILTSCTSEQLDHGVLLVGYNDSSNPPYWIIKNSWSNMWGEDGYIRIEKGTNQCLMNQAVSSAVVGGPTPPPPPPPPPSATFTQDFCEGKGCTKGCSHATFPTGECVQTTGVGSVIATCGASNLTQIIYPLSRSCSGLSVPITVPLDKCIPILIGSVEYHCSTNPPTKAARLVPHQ
For series [8] the target is unchanged. The series can be described thus: Inhibition of Trypanosoma brucei rhodesiense rhodesain at 20 uM using Cbz-Phe-Arg-AMC as substrate measured for 5 mins by spectrofluorometric analysis relative to control. The procedure, abridged:
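Rhodesain in 50 mM sodium acetate pH 5.5 with 5 mM DTT, 5 mM EDTA, 200 mM NaCl; inhibitor 20 µM, substrate Cbz-Phe-Arg-AMC; AMC fluorescence (ex 380/em 460 nm) followed 5 min; activity from slopes of fluorescence vs time versus DMSO control; run in duplicate.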

Series [9] is described as follows: Inhibition of trypanothione reductase.
Series [10] concerns the target Rhodesain (Trypanosoma brucei rhodesiense, UniProt Q95PM0). As to the kind of experiment: Inhibition of Trypanosoma brucei rhodesiense rhodesain using Cbz-Phe-Arg-AMC as substrate measured for 10 mins by spectrofluorometric analysis.
Series [11] is described as follows: Stability of the compound. It is filed as physicochemical.

Rhodesain, sequence (Q95PM0 whole entry): as the sequence (Q95PM0 1-450) above

Consider `O=C1CCCc2nc3ccccc3c(NCCCCCCCCNc3c4c(nc5ccccc35)CCCC4=O)c21`, for which, in series [1], the solubility result is on record as “Insoluble”.
As a reminder, the IC50 is the concentration that inhibits the measured activity by half. Low readings indicate inhibition by little substance, high ones a need for much substance. With `CC1CCc2nc3ccccc3c(N)c2C1` (centres undefined), the IC50 in [2] was 18.1 µM; in series [3] it was 44.9 µM; in [5], 15.8 µM. For the same compound, the selectivity ratio at 48 h in [4] is 2.8.
As usually defined, the inhibition is the share of the control response that was lost under treatment. Regarding `CCOC1CCc2nc3cc(Cl)ccc3c(NCCCCCCCCCNc3c4c(nc5cc(Cl)ccc35)CCC(OCC)C4)c2C1` (centres undefined), the IC50 amounted to 0.71 µM in series [2], 1.7 µM in series [3], 13.3 µM in [10] and 0.63 µM in series [5]. The selectivity ratio at 48 h in series [4] worked out at 2.8. In addition, the result in series [6] was Active. The inhibition result in [7] is “Dose-dependent effect”; in series [8] it was 89%. Moreover, in series [9], the inhibition result is “Active”.
Consider `CC1CCc2nc3ccc(Cl)cc3c(N)c2C1` (centres undefined), for which the values for the IC50 in series [2], in series [3] and in [5] were 10.3 µM, 43.8 µM and 3.9 µM, respectively. Moreover, the selectivity ratio at 48 h in [4] came to 11.2.
On to `C1=Cc2c(nc3ccccc3c2NCCCCCCNc2c3c(nc4ccccc24)CCC=C3)CC1`, for which the Stability entry in series [11] is “Stable”. Further, the IC50 in series [2] was 0.7 µM; in series [3], 1.8 µM; in [5] it was 0.51 µM. Besides, the selectivity ratio at 48 h in series [4] was 3.5. The outcome in [6] was Active. Also, in series [9], the inhibition entry was “Active”.
For the compound `N=C(N)c1ccc(OCCCCCOc2ccc(C(=N)N)cc2)cc1` [PENTAMIDINE], the IC50 in series [3] amounted to 38.6 µM; in [5], 0.0053 µM. For the same compound, the selectivity ratio at 48 h in series [4] was 7280.
As to `Nc1c2c(nc3ccccc13)CCCC2` [TACRINE], the values for the IC50 in [2] and in [5] were 18.4 µM and 14.6 µM, respectively. Further, the selectivity ratio at 48 h in series [4] was above 6.8.
In the same order, the values of `CCCC1CCc2nc3ccc(Cl)cc3c(N)c2C1` (centres undefined) are 3.4 µM, 2.7 µM and 3.1.
Consider `c1ccc2c(NCCCCCNc3c4c(nc5ccccc35)CCCC4)c3c(nc2c1)CCCC3`, for which the IC50 turned out to be 6.4 µM in series [2] and 5.2 µM in [5]. Also, the result in series [6] was Active. For the same compound, in [8], the inhibition came out at 9%.
`c1ccc2c(NCCCCCCCCCCNc3c4c(nc5ccccc35)CCCC4)c3c(nc2c1)CCCC3`: the values for the half-inhibitory concentration (IC50) in [2] and in series [5] were 0.15 µM and 0.12 µM, respectively. In addition, the selectivity ratio at 48 h in series [4] is 15. Further, in [6], the outcome was Active. For the same compound, the inhibition result in series [9] is “Active”.
Regarding `CCCC1CCc2nc3cc(Cl)ccc3c(N)c2C1` (centres undefined), the IC50 in [2] is 3.4 µM; in [3] it was 8.4 µM; in series [5], 2.6 µM. Besides, the selectivity ratio at 48 h in series [4] was determined as 3.2.
The corresponding values for `CC1CCc2nc3ccc([N+](=O)[O-])cc3c(N)c2C1` (centres undefined) are 4.8 µM, 46.4 µM, 3.2 µM and 14.5.
For the compound `COc1ccc2nc3c(c(NCCCCCCCCCNc4c5c(nc6ccc(OC)cc46)CCCC5)c2c1)CCCC3`, the IC50 worked out at 0.14 µM in series [2], 18.1 µM in series [10] and 0.12 µM in series [5]. Besides, the selectivity ratio at 48 h in [4] was determined as 10.6. Moreover, the outcome in series [6] was Active. Also, the inhibition result in [7] was “Dose-dependent effect”; in [8], 82%. In addition, the inhibition entry in series [9] is “Active”.
On to `Nc1c2c(nc3ccccc13)CCCC2=O`, for which the concentration for half-maximal inhibition (IC50) in series [2] was 18 µM; in series [3], above 100 µM; in series [5], 14.6 µM. In addition, the selectivity ratio at 48 h in [4] is above 6.8.
For `CC1CCc2nc3cc(Cl)ccc3c(N)c2C1` (centres undefined), the figures for the IC50 in series [2], in series [3] and in [5] were 13.4 µM, 41.2 µM and 6 µM, respectively. Besides, in series [4], the selectivity ratio at 48 h was 6.9.
As to `CC1(C)CCc2c(nc3cc(Cl)ccc3c2NCCCCCCNc2c3c(nc4cc(Cl)ccc24)CC(C)(C)CC3)C1`, the IC50 in [2] is 0.72 µM; in [3] it was 1.7 µM; in series [10], 26.6 µM; in [5], 0.64 µM. Further, the selectivity ratio at 48 h in [4] was 2.7. The result in [6] was Active. Further, the inhibition result in series [7] was “Dose-dependent effect”; in [8], 64%. For the same compound, in series [9], the inhibition result is “Active”.
`O=C1CCCc2nc3ccccc3c(NCCCCCCCCCNc3c4c(nc5ccccc35)CCCC4=O)c21`: the solubility result in series [1] is given as “Insoluble”.
Turning to `CCCC1CCc2nc3ccccc3c(N)c2C1` (centres undefined), the half-inhibitory concentration (IC50) in [2] is 3.5 µM; in [5], 2.6 µM. The selectivity ratio at 48 h in series [4] turned out to be 16.5.
As for `CCC1CCc2nc3ccccc3c(N)c2C1` (centres undefined), the IC50 in [2] amounted to 17.2 µM; in series [3], 43.6 µM; in [5], 12.3 µM. Further, the selectivity ratio at 48 h in [4] is 3.5.
In the case of `O=C1CCCc2nc3ccccc3c(NCCCCCCCNc3c4c(nc5ccccc35)CCCC4=O)c21`, the solubility entry in [1] is recorded as “Insoluble”.
On the same count and under the same terms, the value for `O=C1CCCc2nc3ccccc3c(NCCCCCCCCCCNc3c4c(nc5ccccc35)CCCC4=O)c21` was “Insoluble”.
As to `CCC1CCc2nc3cc(Cl)ccc3c(N)c2C1` (centres undefined), the IC50 in [2] stood at 3.5 µM; in series [3] it was 24.4 µM; in series [5], 2.8 µM. Further, the selectivity ratio at 48 h in series [4] amounted to 8.7.
With `Nc1c2c(nc3ccc(Cl)cc13)CCCC2`, the IC50 in [2] was 16.5 µM; in series [5], 12 µM. In addition, the selectivity ratio at 48 h in series [4] is 3.6.
As to `CCCCOC1CCc2nc3cc(Cl)ccc3c(NCCCCCCCCCNc3c4c(nc5cc(Cl)ccc35)CCC(OCCCC)C4)c2C1` (centres undefined), the IC50 was 0.42 µM in [2], 8.6 µM in series [3] and 0.43 µM in series [5]. The selectivity ratio at 48 h in series [4] came to 20. Also, the result in [6] was Active. In addition, the inhibition in series [8] turned out to be 26%. Further, the inhibition result in [9] is “Active”.
Take `CC1CCc2c(nc3ccccc3c2N)C1` (centres undefined): the 50% inhibitory concentration (IC50) in series [2] was 17.6 µM; in [3], 45 µM; in series [5] it was 14.5 µM. In addition, in series [4], the selectivity ratio at 48 h came to 3.1.
As to `O=C1CCCc2nc3ccccc3c(NCCCCCCNc3c4c(nc5ccccc35)CCCC4=O)c21`, the solubility result in series [1] is recorded as “Insoluble”.
Consider `Nc1c2c(nc3cc(Cl)ccc13)CCCC2`, for which the results for the IC50 in [2], in [3] and in [5] were 17.1 µM, 41 µM and 12.6 µM, respectively. The selectivity ratio at 48 h in series [4] is 3.3.
In the case of `CC1CCc2nc3ccccc3c(NCCCCCCCCCNc3c4c(nc5ccccc35)CCC(C)C4)c2C1` (centres undefined), the IC50 was determined as 0.21 µM in [2], 1.8 µM in [3], 26.6 µM in [10] and 0.16 µM in series [5]. The selectivity ratio at 48 h in [4] was found to be 11.3. In addition, the outcome in series [6] was Active. Further, the inhibition result in series [7] is “Dose-dependent effect”; in [8] it was 68%. Also, the inhibition entry in [9] is “Active”.
Turning to `CC1CCc2c(nc3ccc([N+](=O)[O-])cc3c2N)C1` (centres undefined), the figures for the IC50 in series [2], in series [3] and in series [5] were 3.7 µM, 43.3 µM and 6.1 µM, respectively. Also, the selectivity ratio at 48 h in series [4] stood at 7.1.
The corresponding values for `CCC1CCc2nc3ccc(Cl)cc3c(N)c2C1` (centres undefined) are 3.7 µM, 8.3 µM, 2.7 µM and 3.1.
In the case of `Nc1c2c(nc3ccc([N+](=O)[O-])cc13)CCCC2`, the IC50 is 15.1 µM in [2] and 8.6 µM in [5]. For the same compound, the selectivity ratio at 48 h in [4] stood at 5.2.
